This note sets out measurements from ChEMBL document CHEMBL1156815, “Synthesis and opioid activity of enantiomeric N-substituted 2,3,4,4a,5,6,7,7a-octahydro-1H-benzofuro[3,2-e]isoquinolines” (J Med Chem, 2010).

Experiment [1] is filed under the species Homo sapiens. The experiment is described as follows: Selectivity index, ratio of Ki for human kappa opioid receptor to human mu opioid receptor.
The species named for experiment [2] is Rattus norvegicus. The experiment in a line: Selectivity index, ratio of Ki for rat brain sigma2 receptor to Ki for rat brain sigma1 receptor.
Experiment [3] concerns the target T1, Kappa-type opioid receptor (Homo sapiens, UniProt P41145). Conditions: CHO.
Experiment [4] is filed under the species Homo sapiens. The experiment in a line: Selectivity index, ratio of Ki for human delta opioid receptor to human mu opioid receptor.
In experiment [5] the target is T2, Delta-type opioid receptor (Homo sapiens, UniProt P41143). Conditions: CHO.
The target in experiment [6] is T3, Mu-type opioid receptor (Homo sapiens, UniProt P35372). Conditions: CHO.
Experiment [7] in a line: Displacement of [3H]di-O-tolyguanidine from sigma2 receptor in rat brain homogenate. Type of experiment: tissue-based. For orientation: Loss of bound radioactivity is the signal in a displacement assay; it reports binding, not function.
Experiment [8] deals with T3, Mu-type opioid receptor. The experiment in a line: biochemical. The experiment is classed as cell-based, CHO.
In experiment [9] the target is T1, Kappa-type opioid receptor. The experiment in a line: biochemical. Type of experiment: cell-based, CHO.
The target of experiment [10] is Sigma non-opioid intracellular receptor 1 (Rattus norvegicus, UniProt Q9R0C9). The experiment is described as follows: Displacement of [3H](+)-pentazocine from sigma1 receptor in rat brain homogenate. The experiment is classed as tissue-based. A digest of the protocol:
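Rat brain homogenate binding. Nonspecific binding defined with haloperidol. Means ± SEM from replicate assays.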

Experiment [11] deals with T2, Delta-type opioid receptor. The experiment in a line: Displacement of [125I]OXY from human delta opioid receptor expressed in CHO cells. The experiment is classed as cell-based.
Experiment [12] concerns the target T1, Kappa-type opioid receptor. Conditions: CHO. This is another data set of the same source.
Experiment [13] deals with T3, Mu-type opioid receptor. Conditions: CHO. This is another data set of the same source.
The nature of experiment [14]: Binding affinity to sigma receptor.
Experiment [15] deals with T3, Mu-type opioid receptor. The experiment is described as follows: Binding affinity to human mu opioid receptor expressed in CHO cells. The experiment is classed as cell-based.
In experiment [16] the target is T2, Delta-type opioid receptor. The experiment in a line: Binding affinity to human delta opioid receptor expressed in CHO cells. The experiment is classed as cell-based.
In experiment [17] the target is T2, Delta-type opioid receptor. The experiment is described as follows: Agonist activity at human delta opioid receptor expressed in CHO cells assessed as stimulation of [35S]GTPgammaS binding. Type of experiment: functional, cell-based. An outline of the steps:
(§1)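 [35S]GTPgammaS binding stimulation at the delta receptor, n = 3, reported with SD.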
A general note: GTPγS resists hydrolysis and so accumulates on activated G proteins.

Experiment [18] has as its target T2, Delta-type opioid receptor. The experiment in a line: Agonist activity at human delta opioid receptor expressed in CHO cells assessed as stimulation of [35S]GTPgammaS binding relative to 500 nM SNC80. The experiment is classed as functional, cell-based. An outline of the steps: as §1

Sigma non-opioid intracellular receptor 1, sequence (Q9R0C9 whole entry): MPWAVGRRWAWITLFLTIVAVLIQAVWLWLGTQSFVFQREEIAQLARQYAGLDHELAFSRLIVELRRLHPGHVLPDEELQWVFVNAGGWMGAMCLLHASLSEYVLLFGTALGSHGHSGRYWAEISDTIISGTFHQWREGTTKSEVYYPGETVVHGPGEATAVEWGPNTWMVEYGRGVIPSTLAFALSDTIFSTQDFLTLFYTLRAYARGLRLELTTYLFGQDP
T1 sequence (P41145 whole entry): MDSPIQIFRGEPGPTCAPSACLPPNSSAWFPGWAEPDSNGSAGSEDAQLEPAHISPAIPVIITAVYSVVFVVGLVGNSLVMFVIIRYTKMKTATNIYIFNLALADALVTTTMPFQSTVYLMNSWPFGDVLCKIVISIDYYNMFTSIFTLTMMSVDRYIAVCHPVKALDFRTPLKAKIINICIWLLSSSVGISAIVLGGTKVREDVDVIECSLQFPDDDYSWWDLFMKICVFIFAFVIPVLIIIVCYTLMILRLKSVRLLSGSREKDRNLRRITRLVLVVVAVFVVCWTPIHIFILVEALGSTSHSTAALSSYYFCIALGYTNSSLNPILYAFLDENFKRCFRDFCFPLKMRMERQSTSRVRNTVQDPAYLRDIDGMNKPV
T3 sequence (P35372 whole entry): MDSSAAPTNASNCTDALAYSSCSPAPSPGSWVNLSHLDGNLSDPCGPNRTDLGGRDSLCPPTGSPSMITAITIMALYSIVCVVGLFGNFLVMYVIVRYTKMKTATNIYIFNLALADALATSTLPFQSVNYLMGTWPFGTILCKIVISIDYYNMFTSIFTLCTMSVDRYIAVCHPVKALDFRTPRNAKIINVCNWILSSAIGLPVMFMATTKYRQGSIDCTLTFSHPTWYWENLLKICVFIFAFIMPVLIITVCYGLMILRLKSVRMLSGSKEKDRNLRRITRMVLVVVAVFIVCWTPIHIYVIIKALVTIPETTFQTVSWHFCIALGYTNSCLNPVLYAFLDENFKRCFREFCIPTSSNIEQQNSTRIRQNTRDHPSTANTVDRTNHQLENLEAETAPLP
T2 sequence (P41143 whole entry): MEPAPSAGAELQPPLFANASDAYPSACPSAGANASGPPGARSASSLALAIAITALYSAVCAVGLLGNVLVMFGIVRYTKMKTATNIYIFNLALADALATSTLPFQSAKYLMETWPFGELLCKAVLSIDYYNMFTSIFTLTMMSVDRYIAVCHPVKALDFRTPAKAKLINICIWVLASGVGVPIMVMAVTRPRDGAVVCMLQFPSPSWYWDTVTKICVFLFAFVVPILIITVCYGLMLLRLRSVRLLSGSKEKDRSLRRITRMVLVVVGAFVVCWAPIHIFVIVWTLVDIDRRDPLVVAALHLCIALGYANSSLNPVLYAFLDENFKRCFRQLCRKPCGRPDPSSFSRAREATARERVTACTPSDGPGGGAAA

In the case of `Oc1cccc2c1O[C@H]1CCC[C@H]3CN(CC4CC4)CC[C@@]231` (stereo in doubt; (-)-1b) [listing 1 of 2 here], the Ratio Ki was 1.3 in [1], more than 25 in experiment [2] and 25 in experiment [4]. Also, the ED50 in experiment [3] was found to be 2.3 nM. Further, the results for the Ke in [5] and in experiment [6] were 20 nM and 0.22 nM, respectively.
As to `Oc1cccc2c1O[C@H]1CCC[C@H]3CN(CCc4ccccc4)CC[C@@]231` (stereo in doubt; (-)-1c) [listing 1 of 2 here], the inhibition constant Ki was determined as 5380 nM in experiment [7]; 0.3 nM in experiment [8]; 15 nM in experiment [9]; 239 nM in experiment [10]; 6 nM in experiment [11].
`CC(C)=CCN1CC[C@@]2(C)c3cc(O)ccc3C[C@@H]1[C@@H]2C` displayed a Ki in experiment [7] of 56 nM.
`COc1cccc2c1O[C@H]1CCC[C@@H]3CN(C)CC[C@@]231` (stereo in doubt; (+)-4) [listing 1 of 2 here]: the Ki in experiment [8] was more than 10000 nM; in experiment [9] it was 1850 nM; in [11], more than 10000 nM.
As to `COc1cccc2c1O[C@H]1CCC[C@H]3CN(C)CC[C@@]231` (stereo in doubt; (-)-3a) [listing 1 of 2 here], the Ki in experiment [7] was 7480 nM; in [8], 236 nM; in experiment [9], 3470 nM; in [10], more than 10000 nM; in [11] it was 9750 nM.
`CN1CC[C@]23c4cccc(O)c4O[C@H]2CCC[C@H]3C1` (stereo in doubt; (-)-1a) [listing 1 of 2 here] registered a Ke in experiment [12] of 80 nM. The ED50 in [13] amounted to 19 nM.
As for `COc1cccc2c1O[C@H]1CCC[C@H]3CN(CC4CC4)CC[C@@]231` (stereo in doubt; (+)-3b) [listing 1 of 2 here], the Ratio Ki in experiment [2] turned out to be 71.
Compound `Oc1cccc2c1O[C@H]1CCC[C@H]3CN(CC4CC4)CC[C@@]231` (racemic) displayed a Ki in experiment [14] of 21 nM.
`COc1cccc2c1O[C@H]1CCC[C@H]3CN(C)CC[C@@]231` (stereo in doubt; (+)-3a) [listing 1 of 2 here]: the Ki in [7] is more than 10000 nM; in experiment [8], 7610 nM; in experiment [9], 7230 nM; in [10] it was 658 nM; in experiment [11], more than 10000 nM.
In the case of `COc1cccc2c1O[C@H]1CCC[C@H]3CN(CCc4ccccc4)CC[C@@]231` (stereo in doubt; (+)-3c) [listing 1 of 2 here], the Ki turned out to be 2550 nM in experiment [7]; 145 nM in experiment [8]; 1140 nM in experiment [9]; 278 nM in [10]; 8390 nM in experiment [11].
With `CC(C)=CCN1CC[C@]2(C)c3cc(O)ccc3C[C@H]1[C@H]2C` [(+)-PENTAZOCINE], the Ki in experiment [7] was 1360 nM.
Consider `CN1CC[C@]23c4cccc(O)c4O[C@H]2CCC[C@H]3C1` (stereo in doubt; (+)-1a), for which the Ki was 6900 nM in experiment [9], 2010 nM in experiment [10] and more than 10000 nM in experiment [11].
Turning to `COc1cccc2c1O[C@H]1CCC[C@H]3CN(CC4CC4)CC[C@@]231` (stereo in doubt; (-)-3b) [listing 1 of 2 here], the Ratio Ki amounted to 1.4 in [1], 11 in experiment [2] and 18 in experiment [4].
`C=CCN1CC[C@]23c4c5ccc(O)c4O[C@H]2C(=O)CC[C@@]3(O)[C@H]1C5` [NALOXONE] registered a Ki in experiment [7] of more than 10000 nM.
On to `CN1CC[C@]23c4cccc(O)c4O[C@H]2CCC[C@H]3C1` (stereo in doubt; (-)-1a) [listing 2 of 2 here], for which the Ki is more than 10000 nM in experiment [7], 14 nM in [9], more than 10000 nM in [10] and 44 nM in [11].
With `COc1cccc2c1O[C@H]1CCC[C@H]3CN(CC4CC4)CC[C@@]231` (stereo in doubt; (-)-3b) [listing 2 of 2 here], the Ki turned out to be 3270 nM in experiment [7]; 30 nM in experiment [8]; 41 nM in experiment [9]; 285 nM in [10]; 544 nM in [11].
For the compound `COc1cccc2c1O[C@H]1CCC[C@@H]3CN(C)CC[C@@]231` (stereo in doubt; (+)-4) [listing 2 of 2 here], the Ratio Ki in [1] was less than 0.19.
In the case of `COc1cccc2c1O[C@H]1CCC[C@H]3CN(CCc4ccccc4)CC[C@@]231` (stereo in doubt; (+)-3c) [listing 2 of 2 here], the Ratio Ki turned out to be 7.9 in [1], 9.2 in experiment [2] and 58 in [4].
On to `Oc1cccc2c1O[C@H]1CCC[C@H]3CN(CCc4ccccc4)CC[C@@]231` (stereo in doubt; (+)-1c) [listing 1 of 2 here], for which the inhibition constant Ki in experiment [7] was found to be 263 nM; in experiment [8], 275 nM; in [9] it was 1240 nM; in experiment [10] it was 131 nM; in experiment [11] it was 5000 nM.
Turning to `COc1cccc2c1O[C@H]1CCC[C@@H]3CN(C)CC[C@@]231` (stereo in doubt; (-)-4) [listing 1 of 2 here], the Ratio Ki in [1] was found to be 21; in experiment [4], 39.
With `COc1cccc2c1O[C@H]1CCC[C@H]3CN(C)CC[C@@]231` (stereo in doubt; (-)-3a) [listing 2 of 2 here], the Ratio Ki in [1] is 15; in [2], less than 0.7; in experiment [4] it was 41.
For `COc1cccc2c1O[C@H]1CCC[C@H]3CN(CCc4ccccc4)CC[C@@]231` (stereo in doubt; (-)-3c) [listing 1 of 2 here], the Ki in [7] is 3270 nM; in experiment [8], 24 nM; in [9], 1850 nM; in experiment [10], 560 nM; in [11], 490 nM.
Take `CN1CC[C@]23c4cccc(O)c4O[C@H]2CCC[C@@H]3C1` (stereo in doubt; (-)-5): the Ki in experiment [9] and in experiment [11] was more than 10000 nM in each case.
Regarding `CN1CC[C@]23c4cccc(O)c4O[C@H]2CCC[C@@H]3C1` (stereo in doubt; (+)-5), the Ki in [9] (cho) and in experiment [11] (cho) was more than 10000 nM in each case.
Regarding `C[C@@H](NC(=O)[C@@H](N)Cc1ccc(O)cc1)C(=O)NCC(=O)N(C)[C@@H](Cc1ccccc1)C(=O)NCCO`, the ED50 in [3] amounted to 8940 nM.
Take `Oc1cccc2c1O[C@H]1CCC[C@H]3CN(CC4CC4)CC[C@@]231` (stereo in doubt; (+)-1b) [listing 1 of 2 here]: the Ki in experiment [7] was 1030 nM; in experiment [8], 1330 nM; in experiment [9], 699 nM; in experiment [10] it was 201 nM; in [11] it was more than 10000 nM.
In the case of `Oc1cccc2c1O[C@H]1CCC[C@H]3CN(CCc4ccccc4)CC[C@@]231` (stereo in doubt; (+)-1c) [listing 2 of 2 here], the Ratio Ki in [1] turned out to be 4.5; in experiment [2], 2; in experiment [4] it was 18.
As for `Oc1cccc2c1O[C@H]1CCC[C@H]3CN(CC4CC4)CC[C@@]231` (stereo in doubt; (+)-1b) [listing 2 of 2 here], the results for the Ratio Ki in experiment [1] and in [2] were 0.53 and 5.1, respectively.
`COc1cccc2c1O[C@H]1CCC[C@H]3CN(C)CC[C@@]231` (stereo in doubt; (+)-3a) [listing 2 of 2 here]: the Ratio Ki in [1] is 0.95; in [2], more than 15.
On to `COc1cccc2c1O[C@H]1CCC[C@H]3CN(CC4CC4)CC[C@@]231` (stereo in doubt; (+)-3b) [listing 2 of 2 here], for which the inhibitory constant (Ki) in experiment [7] is 4370 nM; in [8], more than 10000 nM; in [9], more than 10000 nM; in experiment [10], 62 nM; in experiment [11], more than 10000 nM.
In the case of `Oc1cccc2c1O[C@H]1CCC[C@H]3CN(CC4CC4)CC[C@@]231` (stereo in doubt; (-)-1b) [listing 2 of 2 here], the Kd in experiment [15] was determined as 0.22 nM; in experiment [16] it was 20 nM. Further, the Ki in experiment [7] was more than 10000 nM; in [8], 0.08 nM; in experiment [9], 0.1 nM; in experiment [10] it was 399 nM; in experiment [11], 2 nM.
As to `COc1cccc2c1O[C@H]1CCC[C@H]3CN(CCc4ccccc4)CC[C@@]231` (stereo in doubt; (-)-3c) [listing 2 of 2 here], the Ratio Ki stood at 77 in experiment [1], 5.8 in [2] and 20 in experiment [4].
Regarding `COc1cccc2c1O[C@H]1CCC[C@@H]3CN(C)CC[C@@]231` (stereo in doubt; (-)-4) [listing 2 of 2 here], the Ki worked out at 27 nM in [8], 565 nM in experiment [9] and 1050 nM in [11].
As to `Oc1cccc2c1O[C@H]1CCC[C@H]3CN(CCc4ccccc4)CC[C@@]231` (stereo in doubt; (-)-1c) [listing 2 of 2 here], the Ratio Ki in experiment [1] came out at 50; in [2] it was 23; in [4], 20. Also, the ED50 came out at 148 nM in experiment [17] and 10 nM in experiment [13]. The compound further gave a Ke in experiment [12] of 130 nM. For the same compound, the Emax in experiment [18] is 64%.

Usually Ki stands for the equilibrium dissociation constant of an inhibitor or competing ligand from its target. In general, Kd refers to the free concentration of one partner at which half of the binding sites on the other are occupied at equilibrium, for simple one-to-one binding. As a reminder, the Emax is the maximal effect, on the per cent scale that the assay sets.
